# Screening data as filed in PubChem.
# Only some compounds are listed: those with a hit (about 4.9% of all), similar ones and a draw of the others.
# STAT3 act-1 – increases IL-6 driven STAT3 reporter signal | U3A cells, IL-6 STAT3-luciferase reporter, luminescence; 100% = signal with IL-6 EC80 alone | activation (% of control), % at 5.6 µM | 190,000 tested, 0.91% active | AID 871;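 active = activation above the screen-wide mean of compound activation plus 3 SD, cut at about 130% in these data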;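 note: 0% = background luminescence of wells with medium and substrate only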
#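 system = STAT3-luciferase reporter U3A cells | reagent = IL-6 stimulus at 33 ng/mL final | timing = 1 h compound pre-exposure, 6 h IL-6 stimulation, 37 °C | measured by = luminescence | evaluation = % activation versus median of IL-6-stimulated wells | control set = IL-6-only wells as 100% reference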
# FLuc act counter – firefly luciferase counter-screen for stimulation assays; P08659; ATPlite luciferase biochemical, luminescence, 10 min; 0 = ATP-free wells, 1 = DMSO control; activation factor at 10 µM; 200,000 tested, under 10 active; AID 1027;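 active = luciferase activation factor, scaled between plate controls, of at least 2 with compound at 10 µM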
# Target sequence (P08659 whole entry, looked up): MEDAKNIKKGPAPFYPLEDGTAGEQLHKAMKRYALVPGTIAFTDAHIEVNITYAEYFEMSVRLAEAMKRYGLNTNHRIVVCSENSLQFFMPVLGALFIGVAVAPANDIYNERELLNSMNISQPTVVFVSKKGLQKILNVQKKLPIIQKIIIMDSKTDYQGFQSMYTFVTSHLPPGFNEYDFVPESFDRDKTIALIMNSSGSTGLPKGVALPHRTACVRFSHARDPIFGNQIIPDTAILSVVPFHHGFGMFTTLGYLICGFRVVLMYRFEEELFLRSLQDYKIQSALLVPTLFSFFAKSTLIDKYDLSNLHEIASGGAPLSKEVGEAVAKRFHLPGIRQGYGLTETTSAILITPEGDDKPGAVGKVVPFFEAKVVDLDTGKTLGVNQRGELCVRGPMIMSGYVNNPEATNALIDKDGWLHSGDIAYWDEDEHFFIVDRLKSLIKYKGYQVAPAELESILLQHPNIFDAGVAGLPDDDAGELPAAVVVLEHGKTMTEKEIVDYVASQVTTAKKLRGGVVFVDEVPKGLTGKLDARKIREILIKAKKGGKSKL
#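 Assay system: Luciferase/luciferin detection reagent, cell-free biochemical luciferase assay / Also added: ATP substrate / Schedule: 10 min at ambient temperature / Measured by: luminescence measurement of luciferase light output / Benchmarks: low control with PBS replacing ATP, high control enzyme plus ATP without compound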
# FLuc inh counter – counter-screen for luciferase assay inhibitors: firefly luciferase inhibition; ATPLite firefly luciferase biochemical luminescence, 10 min; inhibition, % at 10 µM; 200,000 tested, 1.5% active; AID 1006;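 active = inhibition above about 50% when tested at 10 µM, limit read from the data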
# STAT1 act-1 – activators of IFN-gamma induced STAT1 signaling | activation (% of control), % at 5.5 µM | NIH 3T3 STAT1-luciferase reporter, luminescence; 100% = IFN-gamma alone, no compound | AID 932 | 200,000 tested, 2.6% active;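 active = activation above the screen-wide mean activation plus 3 SD, cut at about 130% in these data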;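 note: raw ratio to IFN-gamma control signal so 100% means no change and 0% no light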
# STAT1 blocker – STAT1 signaling inhibition. AID 920. inhibition, % at 5.5 µM. NIH 3T3 STAT1-luciferase reporter, IFN-gamma, luminescence. 200,000 tested, 0.35% active;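 active = inhibition above a set limit, the mean inhibition across all tested compounds plus 3 SD, cut at about 34% in these data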;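 note: 0% = IFN-gamma with DMSO and 100% = IFN-gamma with 300 µM nifuroxazide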
# STAT3 inh – STAT3 signaling inhibition. U3A cells, IL-6 STAT3-luciferase reporter, luminescence; host cell line lacks STAT1. inhibition, % at 5.5 µM. 190,000 tested, 0.89% active. AID 862;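 active = inhibition above the mean inhibition across all screened compounds plus 3 SD, cut at about 44% in these data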;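 note: 0% = DMSO only wells and 100% = 100 µM nifuroxazide control wells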
# STAT3 act-2 – confirmation of STAT3 signaling activators. shares compounds with STAT3 act-1. U3A STAT3-luciferase reporter, IL-6 potentiation, luminescence; U3A cells lack STAT1; 100 means same as IL-6 alone. potentiation (% of control), % at 5.7 µM. 1,200 tested, 64% active. AID 1267;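 active = percent activation of the STAT3 luciferase reporter above a set limit taken from the earlier primary screen, cut at about 130% in these data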;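 note: 0% = background signal of medium plus substrate and 100% = median of IL-6 with DMSO wells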
# NFkB act 2 – counter-screen for STAT3 activators: NF-kappaB activation; shares compounds with STAT3 act-1; human cells, NF-kappaB reporter activation; activation (% of control), % at 5.7 µM; 1,200 tested, 11% active; AID 1309; in the data active = activation above about 120%;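 note: reporter induced by TNF-alpha stimulation; 100% = median of stimulated DMSO wells and 0% = no signal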
# STAT1 act-2 – activates STAT1, counter-screen to STAT3 activators; shares compounds with STAT3 act-1; AID 1318; activation (% of control), % at 5.7 µM; 1,200 tested, 13% active; NIH 3T3 STAT1-luciferase reporter, IFN-gamma, luminescence;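 active = activation above the solvent-only control well mean plus 3 SD, set per screening run, cut at about 120% in these data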;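 note: 100% = IFN-gamma with DMSO median signal so 100% means no change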
# The depositor's hits bear a star; · = no result given.
SMILES,STAT3 act-1,FLuc act counter,FLuc inh counter,STAT1 act-1,STAT1 blocker,STAT3 inh,STAT3 act-2,NFkB act 2,STAT1 act-2
CSc1nnc2c3ccccc3c3ccccc3c2n1,162*,1,-2,88,13,-78,147*,103,95
N/C(=N\OC(=O)c1cccc2ccccc12)c1ccc(Br)cc1,139*,1,0,97,3,-46,135*,107,106
CC(C)(C)C1(O)CC(C(F)(F)F)=NN1C(=O)Cc1ccc([N+](=O)[O-])cc1 (stereo not given),137*,1.1,-6,92,8,-44,152*,110,102
CCCCNC(=S)Nc1ccc(OC)nc1,108,1,-5,102,-2,-1,·,·,·
O=C(Oc1ccccc1O)c1cccc2ccccc12,141*,1.1,-8,109,-11,-42,132,102,103
Cc1cc(C)n(-c2nc3ccccc3c(=O)n2OCc2ccc(Cl)cc2)n1,145*,1.1,-9,89,12,-45,128,102,95
COc1ccc(C2CC(=O)c3ccccc3O2)cc1 (stereo not given),98,1,-1,113,-15,-1,·,·,·
Cn1ncnc1SCc1cn2cccnc2n1,101,1,-3,93,6,2,·,·,·
O=C(NN=C1c2ccccc2-c2ccccc21)c1cccc(Br)c1,96,1,-2,95,6,4,·,·,·
Cc1cc(C)c2nc(NC(=O)c3cc(C)on3)sc2c1,70,1,1,103,-3,40,·,·,·
CSc1ccc(-c2nc(CN3CCCCC3c3cccnc3)c(C)o2)cc1 (stereo not given),102,1,-1,98,0,3,·,·,·
CCOc1ccc(NC(=S)NCc2nc3ccccc3[nH]2)cc1,107,1,-3,98,1,4,·,·,·
CCCN1C(=O)/C(=N\OCC(=O)NC23CC4CC(CC(C4)C2)C3)c2ccccc21,87,1,3,104,-4,18,·,·,·
CN1CCN(C(=O)CNc2ccc(C(F)(F)F)cc2[N+](=O)[O-])CC1,162*,1,-4,98,0,-74,157*,103,101
COC(=O)c1sccc1NC(=O)c1ccc(C)s1,158*,1.1,-5,102,-3,-64,128,96,98
CCn1cc(CN2CCc3c([nH]c4ccccc34)C2c2cccc(O)c2)c(C)n1 (stereo not given),142*,1.1,-9,89,11,-41,140*,102,89
CCCCCC(=O)Nc1nc(C)c(-c2csc(Nc3ccc(Cl)cc3)n2)s1,148*,1.1,-8,87,15,-60,130,104,98
COc1ccc(N(Cc2ccccc2)C(=O)CSc2nnc(Cn3nnc4ccccc43)o2)cc1,95,1.1,-8,94,6,8,·,·,·
CCC(=O)Oc1oc(-c2ccccc2)nc1C=Nc1ccccc1OC,144*,1,-1,101,-1,-50,129,115,99
CC1=NN(c2nc(-c3ccccc3)cs2)C(=O)C1N=Nc1ccccc1 (stereo not given),87,1,-4,113,-15,25,·,·,·
CCOC(CCn1c(SCC(=O)Nc2cc(C)on2)nc2ccccc2c1=O)OCC,98,1.1,-11,96,3,6,·,·,·
CC1=NN(c2ccccc2)C(=O)C1N=Nc1ccc(C)cc1 (stereo not given),136*,1.1,-5,111,-13,-25,121,106,108
CC(C)n1cc(CN2CCN(CCc3ccccc3)C(CCO)C2)cn1 (stereo not given),110,1.1,-10,106,-7,1,·,·,·
CC(C)CC(NC(N)=O)C(=O)NCc1ccccc1Cl (stereo not given),117,1,4,110,-13,-9,·,·,·
O=C/C(=C\Nc1ccc(Cl)cn1)c1nc2cc(Cl)ccc2o1,145*,1.1,-5,102,-3,-53,127,108,97
SMILES,STAT3 act-1,FLuc act counter,FLuc inh counter,STAT1 act-1,STAT1 blocker,STAT3 inh,STAT3 act-2,NFkB act 2,STAT1 act-2
Cc1cc(C)c(S(=O)(=O)/N=C2/C=C(SCC(=O)O)C(=O)c3ccccc32)cc1C,139*,1,1,93,6,-37,135*,97,96
O=C(Cc1nnc(NC(=O)Nc2ccccc2)s1)NCc1ccccc1,107,1.1,-6,101,-1,-9,·,·,·
CCCCCNC(=O)C1CC(=O)OC12CCCCC2 (stereo not given),99,1.1,-5,104,-6,3,·,·,·
O=C(NNc1cccc(Cl)n1)Nc1cccc(Cl)c1,97,1.1,-7,97,3,1,·,·,·
CCOC(=O)N1N=C(c2ccc(OC)cc2)CC1(O)C(F)(F)F (stereo not given),90,0.5,46,116,-19,13,·,·,·
Cc1ccc(C)n1-c1nccc(-c2cccs2)n1,140*,1,-1,104,-5,-35,115,106,103
O=C(NNC(=O)c1cccs1)Nc1cccc(Cl)c1,102,1,3,92,9,-1,·,·,·
O=C(Nc1ccccc1)N1CCn2c1nc1ccccc12,161*,1,-3,97,3,-69,139*,99,95
CC(C)(C)OC(=O)N/N=C/c1c[nH]c2ccccc12,139*,0.5,54*,118,-19,-50,126,119,120
Cn1c(=O)cc(SCC(=O)NCCC2=CCCCC2)c2ccccc21,94,1.1,-7,97,3,6,·,·,·
Cc1cc(Br)ccc1-n1[nH]c(C)c(C=Nc2cccc3nsnc23)c1=O,138*,1,-2,108,-10,-45,133*,101,99
NC(=O)Cn1c(=O)n(Cc2ccco2)c(=O)c2c3c(sc21)CCCCC3,147*,1,-3,96,5,-55,131,105,105
O=C(O)CCC(=O)Nc1ccccc1C(=O)Nc1ccccc1,97,1,-2,100,1,4,·,·,·
Cc1ccc(CC2CC(=O)N(c3nc4ccccc4s3)C2=O)cc1 (stereo not given),97,1,-1,105,-7,10,·,·,·
O=C(Nc1ccccc1O)c1ccc(Cl)cc1,152*,0.8,20,92,9,-54,141*,115,104
